The M2OR odorant receptor database

How the values were obtained:
Settings in all cases: stereoisomer not certain
[1] = target: T1, OR10G2 (Homo sapiens) (UniProt Q8NGC3)
T1 sequence (whole entry): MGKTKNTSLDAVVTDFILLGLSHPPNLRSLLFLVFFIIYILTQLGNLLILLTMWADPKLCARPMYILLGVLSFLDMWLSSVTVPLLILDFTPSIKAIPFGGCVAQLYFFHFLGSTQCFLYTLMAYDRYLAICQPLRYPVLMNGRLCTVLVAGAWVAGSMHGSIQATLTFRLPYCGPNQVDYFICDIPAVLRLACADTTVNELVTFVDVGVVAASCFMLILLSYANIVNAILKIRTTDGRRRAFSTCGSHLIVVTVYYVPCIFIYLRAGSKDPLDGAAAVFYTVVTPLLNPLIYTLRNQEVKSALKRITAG
In short: (§1)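 Transient luciferase assays in mammalian cell lines were common, though methods varied by source. The values come from published papers and their supplementary material, with extra details from the original authors when needed. Responsive refers to a measured signal the original authors judged statistically different from baseline, and non-responsive (inactive) to the remainder.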

[2] = target: T2, OR10G3 (Homo sapiens) (UniProt Q8NGC4)
T2 sequence (whole entry): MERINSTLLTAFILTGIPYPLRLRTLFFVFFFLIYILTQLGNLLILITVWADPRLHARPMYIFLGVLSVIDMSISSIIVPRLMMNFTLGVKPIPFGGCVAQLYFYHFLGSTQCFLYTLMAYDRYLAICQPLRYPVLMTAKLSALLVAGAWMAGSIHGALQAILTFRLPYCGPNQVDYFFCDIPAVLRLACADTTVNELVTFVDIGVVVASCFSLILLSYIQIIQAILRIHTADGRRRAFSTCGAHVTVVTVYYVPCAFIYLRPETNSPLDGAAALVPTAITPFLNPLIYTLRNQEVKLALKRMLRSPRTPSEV
In short: as §1

[3] = target: T3, OR10G4 (Homo sapiens) (UniProt Q8NGN3)
T3 sequence (whole entry): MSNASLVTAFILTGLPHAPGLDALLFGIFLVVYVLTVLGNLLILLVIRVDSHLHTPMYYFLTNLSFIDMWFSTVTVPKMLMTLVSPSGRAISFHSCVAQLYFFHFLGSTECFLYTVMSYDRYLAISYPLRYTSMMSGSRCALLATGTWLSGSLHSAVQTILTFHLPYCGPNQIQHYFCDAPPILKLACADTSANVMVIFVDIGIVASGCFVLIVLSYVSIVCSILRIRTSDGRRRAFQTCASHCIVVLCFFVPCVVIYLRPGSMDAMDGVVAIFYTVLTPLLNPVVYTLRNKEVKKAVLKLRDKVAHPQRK
In short: as §1

[4] = target: T4, OR10G6 (Homo sapiens) (UniProt Q8NH81)
T4 sequence (whole entry): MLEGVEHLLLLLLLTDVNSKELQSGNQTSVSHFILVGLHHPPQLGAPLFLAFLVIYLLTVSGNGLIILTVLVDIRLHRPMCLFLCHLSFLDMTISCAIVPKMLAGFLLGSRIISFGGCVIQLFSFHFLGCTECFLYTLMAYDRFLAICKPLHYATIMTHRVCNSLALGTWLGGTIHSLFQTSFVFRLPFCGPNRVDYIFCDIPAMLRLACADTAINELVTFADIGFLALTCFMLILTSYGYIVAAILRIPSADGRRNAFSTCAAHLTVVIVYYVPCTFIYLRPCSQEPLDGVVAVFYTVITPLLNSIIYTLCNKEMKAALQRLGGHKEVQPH
In short: as §1

[5] = target: T5, OR10G7 (Homo sapiens) (UniProt Q8NGN6)
T5 sequence (whole entry): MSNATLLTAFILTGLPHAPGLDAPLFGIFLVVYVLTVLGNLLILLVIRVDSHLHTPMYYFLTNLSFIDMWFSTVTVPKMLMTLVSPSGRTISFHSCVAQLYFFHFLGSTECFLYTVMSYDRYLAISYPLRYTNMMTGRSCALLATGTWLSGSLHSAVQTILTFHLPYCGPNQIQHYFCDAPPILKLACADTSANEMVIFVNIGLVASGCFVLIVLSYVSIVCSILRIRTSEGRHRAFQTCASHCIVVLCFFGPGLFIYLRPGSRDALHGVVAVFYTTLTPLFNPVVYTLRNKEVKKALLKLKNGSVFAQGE
In short: as §1

[6] = target: T6, OR10G8 (Homo sapiens) (UniProt Q8NGN5)
T6 sequence (whole entry): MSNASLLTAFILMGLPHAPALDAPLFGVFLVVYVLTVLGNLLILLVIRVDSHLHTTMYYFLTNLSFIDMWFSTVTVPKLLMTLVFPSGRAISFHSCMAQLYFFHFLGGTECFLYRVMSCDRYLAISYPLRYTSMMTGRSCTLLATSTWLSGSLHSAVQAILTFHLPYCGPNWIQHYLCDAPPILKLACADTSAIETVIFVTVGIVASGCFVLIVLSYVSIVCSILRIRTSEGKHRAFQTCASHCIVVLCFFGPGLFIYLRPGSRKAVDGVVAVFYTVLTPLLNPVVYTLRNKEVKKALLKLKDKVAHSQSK
In short: as §1

[7] = target: T7, OR10G9 (Homo sapiens) (UniProt Q8NGN4)
T7 sequence (whole entry): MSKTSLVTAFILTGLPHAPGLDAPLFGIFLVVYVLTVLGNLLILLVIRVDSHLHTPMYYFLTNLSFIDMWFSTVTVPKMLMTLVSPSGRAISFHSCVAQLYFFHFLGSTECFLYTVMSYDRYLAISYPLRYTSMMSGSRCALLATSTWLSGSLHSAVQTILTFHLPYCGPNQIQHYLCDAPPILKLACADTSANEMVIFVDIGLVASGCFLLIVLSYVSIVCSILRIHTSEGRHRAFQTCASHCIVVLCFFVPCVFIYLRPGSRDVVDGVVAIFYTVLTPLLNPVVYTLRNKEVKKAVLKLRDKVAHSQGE
In short: as §1

[8] = target: T8, OR10H1 (Homo sapiens) (UniProt Q9Y4A9)
T8 sequence (whole entry): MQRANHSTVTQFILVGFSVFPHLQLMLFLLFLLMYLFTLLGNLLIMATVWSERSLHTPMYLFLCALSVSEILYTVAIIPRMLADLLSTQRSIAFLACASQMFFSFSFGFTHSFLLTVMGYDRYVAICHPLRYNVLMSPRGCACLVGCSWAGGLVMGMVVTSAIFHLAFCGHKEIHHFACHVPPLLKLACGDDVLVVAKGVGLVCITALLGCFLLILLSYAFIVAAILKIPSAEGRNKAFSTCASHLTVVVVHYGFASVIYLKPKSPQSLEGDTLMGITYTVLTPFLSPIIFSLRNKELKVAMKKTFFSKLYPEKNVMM
In short: as §1

[9] = target: T9, OR10H2 (Homo sapiens) (UniProt O60403)
T9 sequence (whole entry): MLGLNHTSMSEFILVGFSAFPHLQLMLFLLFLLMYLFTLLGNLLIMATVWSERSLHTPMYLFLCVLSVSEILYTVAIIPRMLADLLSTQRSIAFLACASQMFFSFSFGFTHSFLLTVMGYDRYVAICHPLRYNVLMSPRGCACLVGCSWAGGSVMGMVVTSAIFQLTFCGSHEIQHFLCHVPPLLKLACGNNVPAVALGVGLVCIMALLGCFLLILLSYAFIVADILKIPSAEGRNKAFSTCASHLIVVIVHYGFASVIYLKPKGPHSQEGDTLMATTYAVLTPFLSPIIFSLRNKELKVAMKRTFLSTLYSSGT
In short: as §1

[10] = target: T10, OR10H3 (Homo sapiens) (UniProt O60404)
T10 sequence (whole entry): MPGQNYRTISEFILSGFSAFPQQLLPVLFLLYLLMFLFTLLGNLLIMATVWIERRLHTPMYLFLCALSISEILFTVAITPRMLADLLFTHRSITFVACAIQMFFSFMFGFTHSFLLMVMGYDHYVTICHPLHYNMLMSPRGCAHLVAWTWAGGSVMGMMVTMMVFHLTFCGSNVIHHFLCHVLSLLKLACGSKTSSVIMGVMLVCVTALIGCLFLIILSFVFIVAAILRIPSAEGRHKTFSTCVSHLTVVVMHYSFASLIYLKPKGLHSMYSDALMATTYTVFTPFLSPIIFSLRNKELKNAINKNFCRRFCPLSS
In short: as §1

Measured: odorant receptor agonist call;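 further: active if original authors judged signal statistically different from baseline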

CC(CO)CS (stereo not given)
inactive: all assays above
